Assay results published in ChEMBL document CHEMBL4265871, “Novel alkylated azoles as potent antifungals” (Eur J Med Chem, 2017).
In brackets after ≈: the same amount, converted by molar mass.

System: not listed separately
Assay: Selectivity index, ratio of EC50 for toxicity in human BEAS2B cells to MIC100 for antifungal activity against Candida albicans ATCC 10231
Type: cell-based
Conditions: BEAS-2B cells, read-out: Selectivity Index
In short: (§1)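 Selectivity index is the EC50 against the mammalian line (A549 or BEAS-2B) divided by the MIC against the given fungal strain.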

SMILES	selectivity ratio
CCCCCC(O)(Cn1cncn1)c1ccc(Cl)cc1 (configuration not stated)	16

System: Candida albicans
Assay: Antifungal activity against ITC and FLC-susceptible Candida albicans ATCC MYA-2876 incubated for 48 hrs by modified CLSI M27-A3 protocol based method
Type: functional
Conditions: ATCC MYA-2876, 48 h
In short: (§2)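 Because these Candida strains show trailing growth, MIC-2 was read, meaning 50% growth inhibition. Caspofungin and voriconazole were tested here; other controls came from earlier work.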

SMILES	MIC50
CCCCCC(O)(Cn1cncn1)c1ccc(Cl)cc1 (configuration not stated)	53.1 µM (≈ 15.6 µg/mL)

System: Candida parapsilosis
Assay: Antifungal activity against Candida parapsilosis ATCC 22019 incubated for 48 hrs by modified CLSI M27-A3 protocol based method
Type: functional
Conditions: Lodderomyces parapsilosis, ATCC 22019, 48 h; read-out: MIC100
In short: (§3)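 For C. albicans ATCC 10231, C. krusei ATCC 6258 and C. parapsilosis ATCC 22019, MIC-0 was read, meaning complete growth inhibition. For azole controls, MIC-2 (50% growth inhibition) was reported instead. Caspofungin and voriconazole were tested here; other controls came from earlier work.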

SMILES	MIC
CCCCCC(O)(Cn1cncn1)c1ccc(Cl)cc1 (configuration not stated)	0.2 µM (≈ 0.0588 µg/mL)

System: not listed separately
Assay: Selectivity index, ratio of EC50 for toxicity in human A549 cells to MIC50 for antifungal activity against ITC and FLC-susceptible Candida albicans ATCC MYA-2876
Type: cell-based
Conditions: read-out: Selectivity Index
In short: as §1

SMILES	selectivity ratio
CCCCCC(O)(Cn1cncn1)c1ccc(Cl)cc1 (configuration not stated)	2

System: Nakaseomyces glabratus
Assay: Antifungal activity against Candida glabrata ATCC 2001 incubated for 48 hrs by modified CLSI M27-A3 protocol based method
Type: functional
Conditions: ATCC 2001, 48 h

SMILES	MIC50
CCCCCC(O)(Cn1cncn1)c1ccc(Cl)cc1 (configuration not stated)	13.3 µM (≈ 3.91 µg/mL)

System: not listed separately
Assay: Selectivity index, ratio of […] for toxicity in human A549 cells to MIC50 for antifungal activity against Aspergillus nidulans ATCC 38163
Type: cell-based
Conditions: read-out: Selectivity Index

SMILES	selectivity ratio
CCCCCC(O)(Cn1cncn1)c1ccc(Cl)cc1 (configuration not stated)	4

System: not listed separately
Assay: Selectivity index, ratio of EC50 for toxicity in human BEAS2B cells to MIC50 for antifungal activity against Candida glabrata ATCC 2001
Type: cell-based
Conditions: BEAS-2B cells, read-out: Selectivity Index
In short: as §1

SMILES	selectivity ratio
CCCCCC(O)(Cn1cncn1)c1ccc(Cl)cc1 (configuration not stated)	8

System: not listed separately
Assay: Selectivity index, ratio of EC50 for toxicity in human BEAS2B cells to MIC50 for antifungal activity against ITC and FLC-resistant Candida albicans ATCC 1237
Type: cell-based
Conditions: BEAS-2B cells, read-out: Selectivity Index
In short: as §1

SMILES	selectivity ratio
CCCCCC(O)(Cn1cncn1)c1ccc(Cl)cc1 (configuration not stated)	8

System: not listed separately
Assay: Selectivity index, ratio of EC50 for toxicity in human BEAS2B cells to MIC50 for antifungal activity against Candida krusei ATCC 6258
Conditions: BEAS-2B cells

SMILES	selectivity ratio
CCCCCC(O)(Cn1cncn1)c1ccc(Cl)cc1 (configuration not stated)	261

System: not listed separately
Assay: Selectivity index, ratio of EC50 for toxicity in human BEAS2B cells to MIC50 for antifungal activity against Candida albicans ATCC 64124
Type: cell-based
Conditions: BEAS-2B cells, read-out: Selectivity Index
In short: as §1

SMILES	selectivity ratio
CCCCCC(O)(Cn1cncn1)c1ccc(Cl)cc1 (configuration not stated)	4

System: Aspergillus nidulans
Assay: Antifungal activity against Aspergillus nidulans ATCC 38163 incubated for 48 hrs by CLSI M38-A2 protocol based method
Type: functional
Conditions: ATCC 38163, 48 h, read-out: MIC100

SMILES	MIC
CCCCCC(O)(Cn1cncn1)c1ccc(Cl)cc1 (configuration not stated)	26.5 µM (≈ 7.79 µg/mL)

System: not listed separately
Assay: Selectivity index, ratio of EC50 for toxicity in human BEAS2B cells to MIC50 for antifungal activity against ITC and FLC-susceptible Candida albicans ATCC MYA-2310
Type: cell-based
Conditions: BEAS-2B cells, read-out: Selectivity Index
In short: (§4)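 Ratio of the compound's EC50 against BEAS-2B cells to its MIC against the named C. albicans strain. […] For C. albicans strains other than ATCC 10231, trailing growth meant MIC-2 was taken, meaning 50% growth inhibition.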

SMILES	selectivity ratio
CCCCCC(O)(Cn1cncn1)c1ccc(Cl)cc1 (configuration not stated)	2

System: Candida albicans
Assay: Antifungal activity against ITC and FLC-susceptible Candida albicans ATCC MYA-2310 incubated for 48 hrs by modified CLSI M27-A3 protocol based method
Type: functional
Conditions: ATCC MYA-2310, 48 h

SMILES	MIC50
CCCCCC(O)(Cn1cncn1)c1ccc(Cl)cc1 (configuration not stated)	53.1 µM (≈ 15.6 µg/mL)

System: not listed separately
Assay: Selectivity index, ratio of EC50 for toxicity in human A549 cells to MIC50 for antifungal activity against ITC and FLC-resistant Candida albicans ATCC MYA-90819
Type: cell-based
Conditions: read-out: Selectivity Index
In short: as §1

SMILES	selectivity ratio
CCCCCC(O)(Cn1cncn1)c1ccc(Cl)cc1 (configuration not stated)	16

System: not listed separately
Assay: Toxicity in human BEAS2B cells assessed as reduction in cell viability incubated for 24 hrs by resazurin dye based assay
Conditions: BEAS-2B cells
In short: (§5)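 Toxicity tested in the nucleated lines A549 and BEAS-2B to give EC50 values. Selectivity index is EC50 against the mammalian line divided by the MIC against a given fungal strain.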

SMILES	EC50 at 24 h
CCCCCC(O)(Cn1cncn1)c1ccc(Cl)cc1 (configuration not stated)	> 31.3 mg/L

System: not listed separately
Assay: Selectivity index, ratio of EC50 for toxicity in human A549 cells to MIC50 for antifungal activity against ITC and FLC-resistant Candida albicans ATCC MYA-1003
Type: cell-based
Conditions: read-out: Selectivity Index
In short: as §1

SMILES	selectivity ratio
CCCCCC(O)(Cn1cncn1)c1ccc(Cl)cc1 (configuration not stated)	16

System: not listed separately
Assay: Selectivity index, ratio of EC50 for toxicity in human A549 cells to MIC for antifungal activity against Candida parapsilosis ATCC 22019
Conditions: not given

SMILES	selectivity ratio
CCCCCC(O)(Cn1cncn1)c1ccc(Cl)cc1 (configuration not stated)	522

System: not listed separately
Assay: Selectivity index, ratio of EC50 for toxicity in human A549 cells to MIC50 for antifungal activity against ITC and FLC-resistant Candida albicans ATCC 1237
Type: cell-based
Conditions: read-out: Selectivity Index
In short: as §1

SMILES	selectivity ratio
CCCCCC(O)(Cn1cncn1)c1ccc(Cl)cc1 (configuration not stated)	8

System: Candida albicans
Assay: Antifungal activity against Candida albicans ATCC 64124 incubated for 48 hrs by modified CLSI M27-A3 protocol based method
Type: functional
Conditions: ATCC 64124, 48 h

SMILES	MIC50
CCCCCC(O)(Cn1cncn1)c1ccc(Cl)cc1 (configuration not stated)	26.5 µM (≈ 7.79 µg/mL)

System: not listed separately
Assay: Selectivity index, ratio of EC50 for toxicity in human A549 cells to MIC50 for antifungal activity against Candida albicans ATCC 64124
Type: cell-based
Conditions: read-out: Selectivity Index
In short: as §1

SMILES	selectivity ratio
CCCCCC(O)(Cn1cncn1)c1ccc(Cl)cc1 (configuration not stated)	4

System: Pichia kudriavzevii
Assay: Antifungal activity against Candida krusei ATCC 6258 incubated for 48 hrs by modified CLSI M27-A3 protocol based method
Type: functional
Conditions: ATCC 6258, 48 h, read-out: MIC100
In short: as §3

SMILES	MIC
CCCCCC(O)(Cn1cncn1)c1ccc(Cl)cc1 (configuration not stated)	0.41 µM (≈ 0.12 µg/mL)

System: not listed separately
Assay: Selectivity index, ratio of EC50 for toxicity in human BEAS2B cells to MIC50 for antifungal activity against ITC and FLC-susceptible Candida albicans ATCC MYA-2876
Type: cell-based
Conditions: BEAS-2B cells, read-out: Selectivity Index
In short: as §4

SMILES	selectivity ratio
CCCCCC(O)(Cn1cncn1)c1ccc(Cl)cc1 (configuration not stated)	2

System: not listed separately
Assay: Selectivity index, ratio of EC50 for toxicity in human A549 cells to MIC50 for antifungal activity against Candida krusei ATCC 6258
Conditions: not given

SMILES	selectivity ratio
CCCCCC(O)(Cn1cncn1)c1ccc(Cl)cc1 (configuration not stated)	261

System: not listed separately
Assay: Selectivity index, ratio of EC50 for toxicity in human BEAS2B cells to MIC50 for antifungal activity against ITC and FLC-resistant Candida albicans ATCC MYA-1003
Type: cell-based
Conditions: BEAS-2B cells, read-out: Selectivity Index
In short: as §1

SMILES	selectivity ratio
CCCCCC(O)(Cn1cncn1)c1ccc(Cl)cc1 (configuration not stated)	16

System: Candida albicans
Assay: Antifungal activity against ITC and FLC-resistant Candida albicans ATCC MYA-1003 incubated for 48 hrs by modified CLSI M27-A3 protocol based method
Type: functional
Conditions: ATCC MYA-1003, 48 h
In short: as §2

SMILES	MIC50
CCCCCC(O)(Cn1cncn1)c1ccc(Cl)cc1 (configuration not stated)	6.6 µM (≈ 1.94 µg/mL)

System: not listed separately
Assay: Toxicity in human A549 cells assessed as reduction in cell viability incubated for 24 hrs by resazurin dye based assay
Conditions: not given
In short: as §5

SMILES	EC50 at 24 h
CCCCCC(O)(Cn1cncn1)c1ccc(Cl)cc1 (configuration not stated)	> 31.3 mg/L

System: not listed separately
Assay: Selectivity index, ratio of […] for toxicity in human BEAS2B cells to MIC50 for antifungal activity against Aspergillus flavus ATCC MYA-3631
Type: cell-based
Conditions: BEAS-2B cells, read-out: Selectivity Index

SMILES	selectivity ratio
CCCCCC(O)(Cn1cncn1)c1ccc(Cl)cc1 (configuration not stated)	1
